Screening results deposited in PubChem BioAssay by The Scripps Research Institute Molecular Screening Center.
TAAR1 antag: human TAAR1 antagonism. 360,000 tested, 1.5% active. Q96RJ0. CHO RD-HGA16 TAAR1, Fluo-8 calcium fluorescence, antagonist. inhibition, % at 3 µM;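 active means inhibition above a per-plate cutoff, the mean inhibition of test compounds on that plate plus 3 SD, cut at about 49% in these data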
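Material: CHO RD-HGA16 cells bearing hTAAR1; compound dosing: one-point dosing, 3 µM nominal final; schedule: dye loading 75 min at 37 °C, then 30 min room temperature; measured by: calcium fluorescence with Fluo-8; control set: vehicle and agonist controls; replication: n of 1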
CHO parental Ca: counter-screen: ATP calcium response change in parental CHO cells | parental CHO-K1, ATP-induced calcium, Fluo-8 fluorescence | inhibition, % at 5.6 µM | 330,000 tested, 0.63% active | AID 463079;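 active means inhibition above that plate's mean sample inhibition plus 3 SD, cut at about 26% in these data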
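Assay system – parental CHO cells · Reagent – ATP stimulus · Detection – intracellular calcium via Fluo-8 no-wash fluorescent dye · Evaluation – percent inhibition of ATP-evoked calcium rise, normalized to controls · Controls – ATP wells versus no-ATP DMSO wells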
OX1R antag-1: blocks the human orexin 1 receptor. OX1R-expressing cells, FRET antagonist read-out. inhibition, % at 6.6 µM. O43613. 330,000 tested, 1.8% active; in the data active means inhibition mostly above about 38%, no sharp cut-off; inactive means mostly below about 40%
TAAR1 ag: agonists of human TAAR1; activation, % at 3 µM; AID 624467; Q96RJ0; 360,000 tested, 0.99% active; CHO RD-HGA16 TAAR1, Fluo-8 calcium fluorescence; vehicle wells 0%, saturating PEA agonist 100%;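 active means activation above the mean activation of all test compounds in the run plus 3 SD, cut at about 38% in these data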
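System: CHO RD-HGA16 cells carrying human TAAR1 plus Gα16; Incubation: 17-24 h seeding, 75 min 37 °C dye, 30 min RT; Measured by: Fluo-8 fluorescence, 5 s baseline then 140 s kinetic read; Control set: DMSO and PEA EC100; Replication: single well for each compound.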
GPR7 antagonist: human neuropeptides B/W receptor 1 antagonism | 290,000 tested, 1.1% active | P48145 | inhibition, % at 4.4 µM | GPR7-expressing cells, fluorescence antagonist assay; in the data active means inhibition above about 16%, passing the limit was not always enough;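 further: cells stimulated with the agonist NPW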
Target sequence (P48145 whole entry, looked up): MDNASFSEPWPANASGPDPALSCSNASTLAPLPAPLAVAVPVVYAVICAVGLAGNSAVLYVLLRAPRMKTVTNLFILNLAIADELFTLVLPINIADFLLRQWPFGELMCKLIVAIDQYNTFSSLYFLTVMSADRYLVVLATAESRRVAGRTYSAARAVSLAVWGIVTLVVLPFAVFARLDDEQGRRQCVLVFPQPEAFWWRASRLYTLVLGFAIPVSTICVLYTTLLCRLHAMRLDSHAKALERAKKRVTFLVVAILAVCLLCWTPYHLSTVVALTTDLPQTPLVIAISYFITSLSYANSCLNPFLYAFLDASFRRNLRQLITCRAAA
OX1R antag-2: blocks the human orexin 1 receptor | O43613 | CHO/OX1R cells, Fluo-8 calcium fluorescence, orexin A | inhibition, % at 5 µM | 330,000 tested, 0.43% active | AID 434989;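 active means inhibition above its plate's threshold, mean inhibition of all tested compounds on the plate plus 3 SD, cut at about 37% in these data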
Hits are given with their value; 0 = inactive; - = no result given. Hits are enriched below; roughly 4.6% of the tested compounds scored in any of these assays.

SMILES	TAAR1 antag	CHO parental Ca	OX1R antag-1	TAAR1 ag	GPR7 antagonist	OX1R antag-2
O=C(NC1=NCCS1)c1ccc([N+](=O)[O-])cc1Cl	0	0	49.4	0	0	0
COc1ccc(NC(=O)CSc2nnc3ccc(-c4cccnc4)nn23)cc1	0	0	63	0	-	0
CCN(CCOC(=O)Nc1ccc(Cl)cc1)C(=O)Nc1ccc(Cl)cc1	0	-	-	0	-	-
CCN(CC)c1cc(NCCO)c([N+](=O)[O-])c2nonc12	0	0	53.2	0	0	0
CCCCOc1ccc(Br)cc1CSC(=N)N	72.6	-	-	102.7	74.7	-
Cc1ccc2cccc(OCC(=O)N3CC(C)CC(C)C3)c2n1 (stereo unspecified)	0	0	0	0	17	0
CCOC(=O)c1c(C)[nH]c(C(=O)C(C)OC(=O)c2cccc(OCc3c(C)noc3C)c2)c1C (stereo unspecified)	0	49	0	0	0	0
O=C(N[C@H](C(=O)N1CCC[C@H]1C(=O)NC1CCCC1)C1CCCCC1)C1CCCC1	0	-	-	0	-	-
COc1ccc(C(CCN2CCOCC2)c2c(O)cc(OC)cc2OC)cc1 (stereo unspecified)	0	0	0	0	-	0
Cc1ccc(NC(=O)c2cc3ccccc3oc2=N)cc1	0	0	0	0	0	0
Cc1cccc2sc(N(CCN(C)C)C(=O)C3CCN(S(=O)(=O)c4cccs4)CC3)nc12	0	0	0	39	-	0
Cc1cc(C(=O)COc2ccccc2C(N)=O)c(C)n1CC1CCCO1 (stereo unspecified)	0	34	0	0	0	0
O=C(COC(=O)c1ccc2c(c1)S(=O)(=O)c1ccccc1C2=O)NC1CC1	0	0	51	0	0	0
CC(C)N1C(=O)c2ccccc2NC(=O)C1C(=O)NCc1ccccc1 (stereo unspecified)	0	-	-	0	-	-
Cc1sc2ncnc(NCCc3ccc(S(N)(=O)=O)cc3)c2c1C	0	53	0	0	0	0
O/N=C(\c1ccc(Cl)cc1)c1cc2ccccc2o1	0	33	0	0	0	0
COc1ccccc1C(NC(=O)C1CCN(CCc2ccc(Br)cc2)CC1)c1ccccn1 (stereo unspecified)	0	-	-	0	-	-
CCOC(=O)CSc1nc2c(c(-c3ccc(C)o3)c1C#N)CCCC2	0	32.8	0	0	0	0
CC(CCc1ccccn1)C(=O)c1ccccc1 (stereo unspecified)	0	-	-	0	-	-
CCCCC(C(=O)N/N=C/c1ccccn1)C(=O)N/N=C/c1ccccn1	0	0	0	0	0	0
COC(=O)c1ccc2cn[nH]c2c1	0	-	-	0	-	-
COc1ccc(CN(C)C(=O)c2ccc(Oc3ccccc3)cc2)cc1F	0	0	0	0	0	0
COc1ccc(Cc2cc(NCc3ccccc3)c3ncn(C(C)C)c3c2)cc1	0	0	0	38	-	0
CC(=O)N1CCN(S(=O)(=O)c2cccc(C(=O)Nc3ccc(C)cn3)c2)CC1	0	0	0	0	0	0
CC(C)(C)C(=O)/C(C#N)=C/c1cccs1	0	0	0	0	0	0
SMILES	TAAR1 antag	CHO parental Ca	OX1R antag-1	TAAR1 ag	GPR7 antagonist	OX1R antag-2
Cc1cccc(NC(=O)c2nc[nH]c2C(=O)NCCCCNC(=O)c2[nH]cnc2C(=O)Nc2cccc(C)c2)c1	0	0	0	0	-	0
C[C@H](CO)N1C[C@H](C)[C@H](CN(C)C(=O)Nc2ccc(F)cc2)Oc2ncc(Br)cc2C1=O	0	-	-	0	-	-
CC1(C(=O)NS(=O)(=O)C2CC2)CCN(C(=O)COc2ccc(Cl)cc2Cl)C1 (stereo unspecified)	0	-	-	0	-	-
Cc1nc2c(-c3ccc(F)cc3)cnn2c2c1CCC2	0	0	54.5	0	0	0
CC(=O)N(C1=C(Cl)C(=O)c2ccccc2C1=O)C1CCCCC1	0	37.9	71.1	42.0	0	0
COc1ccc(OC)c(NC(=O)c2cc(-c3cc(Cl)ccc3O)n[nH]2)c1	0	35.1	101.3	0	0	97.3
Cc1[nH]c2ccccc2c1C(=O)c1c(N)[nH]c(C(=O)c2ccccc2)c1-c1ccc(Cl)cc1	0	-	-	0	-	-
CC(C(=O)NCc1ccccc1)n1c(CSCCOc2ccccc2)nc2ccccc21 (stereo unspecified)	0	-	-	0	-	-
CC(=O)C1CCC2C3CCC4CC(=O)CCC4(C)C3C(O)CC12C (stereo unspecified)	0	-	-	0	-	-
